Measurements reported in paper PMC6675461 (Bioorganic & medicinal chemistry, 2009).
Read-outs that look alike come from different tables or passages of the source. Values belong to the molecule of their own block, whether it stands above or below them.

How the values were obtained:
[1] = test system: three melanoma cell lines (B16-F1, A375, WM-164); assay: SRB assay, average over melanoma cell lines and selectivity vs fibroblast; type: cell-based, human, mouse; conditions: for Ratio = (IC50 of fibroblast cell)/(the average IC50 of melanoma cell lines): selectivity, fold; for Antiproliferative activity on melanoma cell lines, in words: reference compounds, in vitro
[2] = test system: four prostate cancer cell lines (DU 145, PC-3, LNCaP, PPC-1); assay: SRB assay, average over prostate cancer cell lines and selectivity vs RH7777; type: cell-based, human; conditions: for Ratio = (IC50 of RH7777 cell)/(average IC50 of prostate cell lines): selectivity, fold
Summary of the method: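 The control line was LPL receptor-negative RH7777 in DMEM/10% FBS. The prostate IC50s were averaged. Selectivity = IC50 in RH7777 divided by the average tumor-cell IC50.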

PPC-1 cells = assay: SRB antiproliferative assay, PPC-1 prostate cancer cells; type: cell-based, human; conditions: read-out: IC50 ± SEM PPC-1; SRB, 96 h, Table 2
Summary of the method: (§1)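 Prostate cancer cells were grown in RPMI1640 with 10% FBS at 37 °C, 5% CO2. Cells were fixed with 10% TCA and stained with 0.4% SRB, and absorbance was read at 540 nm. IC50 came from nonlinear regression of % survival versus concentration.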

LNCaP cells = assay: SRB antiproliferative assay, LNCaP prostate cancer cells; type: cell-based, human; conditions: read-out: IC50 ± SEM LNCaP; SRB, 96 h, Table 2
Summary of the method: as §1

A375 cells = assay: SRB antiproliferative assay, A375 melanoma cells; type: cell-based, human; conditions: read-out: IC50 ± SEM A375
Summary of the method: (§2)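 Melanoma lines (human A375, WM-164; mouse B16-F1) and human dermal fibroblasts were grown in DMEM with 5% FBS, 1% antibiotic/antimycotic and bovine insulin (5 μg/mL) at 37 °C, 5% CO2. Diastereomeric mixtures were applied over a wide concentration range for 48 h. Cells were then TCA-fixed (10%), washed, air-dried overnight and SRB-stained, with absorbance read at 560 nm. IC50 (50% growth inhibition versus untreated) was obtained by nonlinear regression.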

PC-3 cells = assay: SRB antiproliferative assay, PC-3 prostate cancer cells; type: cell-based, human; conditions: read-out: IC50 ± SEM PC-3; SRB, 96 h, Table 2
WM-164 cells = assay: SRB antiproliferative assay, WM-164 melanoma cells; type: cell-based, human; conditions: read-out: IC50 ± SEM WM-164
Summary of the method: as §2

B16-F1 cells = assay: SRB antiproliferative assay, B16-F1 melanoma cells; type: cell-based, mouse; conditions: read-out: IC50 ± SEM B16-F1, 48 h, diastereomeric mixtures
Summary of the method: as §2

DU 145 cells = assay: SRB antiproliferative assay, DU 145 prostate cancer cells; type: cell-based, human; conditions: read-out: IC50 ± SEM DU 145; SRB, 96 h, Table 2
Summary of the method: as §1

[3] = test system: Human dermal fibroblast cells; assay: SRB assay, fibroblast control cells; type: cell-based; conditions: read-out: IC50 ± SEM Fibroblast, 48 h, control cell line for melanoma
Summary of the method: as §2

LPA5 = LPA5 (Homo sapiens, UniProt Q9H1C0); assay: FLIPR intracellular calcium mobilization assay, LPA5-transfected Chem-1 cells; type: cell-based; conditions: top concentration 10 μM; 15% activation of oleoyl-LPA Emax = agonist
LPA1 = LPA1 (Homo sapiens, UniProt Q92633); assay: FLIPR intracellular calcium mobilization assay, LPA1-transfected Chem-1 cells; type: cell-based; conditions: top concentration 10 μM; 15% activation of oleoyl-LPA Emax = agonist
LPA3 = target: T1, LPA3 (Homo sapiens, UniProt Q9UBY5); assay: FLIPR intracellular calcium mobilization assay, LPA3-transfected Chem-1 cells; type: cell-based; conditions: top concentration 10 μM; 15% activation of oleoyl-LPA Emax = agonist
T1 sequence (Q9UBY5 1-353): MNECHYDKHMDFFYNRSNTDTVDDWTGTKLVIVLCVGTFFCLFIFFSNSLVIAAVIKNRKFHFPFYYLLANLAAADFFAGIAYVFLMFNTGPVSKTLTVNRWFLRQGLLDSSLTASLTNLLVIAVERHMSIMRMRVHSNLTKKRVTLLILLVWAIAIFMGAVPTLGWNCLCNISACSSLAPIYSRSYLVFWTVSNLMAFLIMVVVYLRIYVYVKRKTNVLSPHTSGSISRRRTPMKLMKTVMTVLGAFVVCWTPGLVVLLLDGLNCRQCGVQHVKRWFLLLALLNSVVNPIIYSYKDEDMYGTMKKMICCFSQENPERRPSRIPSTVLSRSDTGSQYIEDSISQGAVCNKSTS

A375 melanoma tumors = assay: A375 melanoma xenograft in athymic nude mice; type: in vivo
[4] = test system: NCI-60 human tumor cell lines; assay: NCI-60 human tumor cell line anticancer drug screen; type: cell-based; conditions: read-out: GI50 range, all nine types of cancer cells
[5] = read-out: Aver. (average IC50 of three melanoma cells IC50s), B16-F1, A375, WM-164
[6] = read-out: Aver. (average IC50 of four prostate cells IC50s), DU 145, PC-3, LNCaP, PPC-1
[7] = SRB, 48 h, diastereomeric mixtures
[8] = Fibroblast, read-out: Aver. (average IC50 of three melanoma cells IC50s)
[9] = Homo sapiens, RH7777, read-out: Aver. (average IC50 of four prostate cells IC50s)

Chain of LPA1 (Q92633 whole entry, species assumed): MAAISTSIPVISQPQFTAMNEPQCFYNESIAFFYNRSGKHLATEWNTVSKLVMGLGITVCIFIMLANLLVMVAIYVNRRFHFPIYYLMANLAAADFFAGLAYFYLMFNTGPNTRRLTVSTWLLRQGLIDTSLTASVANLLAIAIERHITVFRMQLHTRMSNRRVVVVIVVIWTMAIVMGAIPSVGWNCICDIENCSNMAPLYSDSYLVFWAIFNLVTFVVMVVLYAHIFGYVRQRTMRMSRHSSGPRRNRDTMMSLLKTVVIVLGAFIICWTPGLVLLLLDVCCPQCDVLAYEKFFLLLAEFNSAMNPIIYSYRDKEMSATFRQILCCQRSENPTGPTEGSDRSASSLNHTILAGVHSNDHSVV
Chain of LPA5 (Q9H1C0 whole entry, species assumed): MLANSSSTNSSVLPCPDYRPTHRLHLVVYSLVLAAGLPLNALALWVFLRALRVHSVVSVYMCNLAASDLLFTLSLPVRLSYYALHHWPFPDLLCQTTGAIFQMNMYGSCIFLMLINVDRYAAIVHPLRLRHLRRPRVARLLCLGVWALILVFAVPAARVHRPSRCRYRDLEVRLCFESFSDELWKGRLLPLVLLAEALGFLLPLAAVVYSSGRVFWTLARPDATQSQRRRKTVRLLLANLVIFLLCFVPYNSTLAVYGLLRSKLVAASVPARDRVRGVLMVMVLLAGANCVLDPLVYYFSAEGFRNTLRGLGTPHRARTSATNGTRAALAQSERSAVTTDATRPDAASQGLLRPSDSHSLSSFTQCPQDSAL

IC50 [2, 6]: 2.3 µM
Ratio = (IC50 of RH7777 cell)/(average IC50 of prostate cell lines) [2]: 2.4
IC50 (PPC-1 cells): 1.6 ± 0.1 µM
IC50 (LNCaP cells): 3.5 ± 0.7 µM
IC50 (A375 cells; [7]): 2.1 ± 0.1 µM
IC50 (PC-3 cells): 2.1 ± 0.1 µM
IC50 (WM-164 cells; [7]): 1.7 ± 0.1 µM
IC50 (B16-F1 cells): 3.9 ± 0.3 µM
IC50 (DU 145 cells): 1.9 ± 0.3 µM
Molecule: (2RS,4R)-2-(4-Acetylamino-phenyl)-thiazolidine-4-carboxylic acid-(9H-fluoren-2-yl)-amide [Compound 3id]
IC50 [1, 5]: 2.6 µM
Ratio = (IC50 of fibroblast cell)/(the average IC50 of melanoma cell lines) [1]: 11.3
IC50 [3]: 28.9 ± 1 µM

IC50 (A375 cells; [7]): > 100 µM
IC50 (WM-164 cells; [7]): > 100 µM
IC50 (B16-F1 cells): > 100 µM
Molecule: [NH2][Pt]([NH2])([Cl])[Cl] [CDDP, cisplatin, reference compound]
Antiproliferative activity on melanoma cell lines, in words [1]: resistant
IC50 [3]: > 100 µM

IC50 [2, 9]: 1.6 µM
Molecule: CCCCCCCCCCCCCCCCNC(=O)[C@@H]1CSC(c2ccc(OC)cc2)N1 (mixture of isomers) [Compound 3ea, (2RS,4R)-2-(4-Methoxy-phenyl)-thiazolidine-4-carboxylic acid hexadecylamide]
IC50 [1, 8]: 1.6 µM

IC50 [2, 9]: 1 µM
Molecule: CCCCCCCCCCCCCCCCNC(=O)[C@@H]1CSC(c2ccc(NC(=O)CCl)cc2)N1 (stereo partly drawn) [Compound 15b, (2RS,4R)-2-[4-(2-Chloro-acetylamino)-phenyl]-thiazoli-dine-4-carboxylic acid hexadecylamide]
IC50 [1, 8]: 39.8 µM
IC50 ([1]; Fibroblast, read-out: IC50 range over melanoma cell lines): 5.7 to 114 µM

IC50 [2, 6]: 10.3 µM
Ratio = (IC50 of RH7777 cell)/(average IC50 of prostate cell lines) [2]: 1.3
IC50 (PPC-1 cells): 6.8 ± 0.8 µM
IC50 (LNCaP cells): 10.6 ± 0.6 µM
IC50 (A375 cells; [7]): 12.6 ± 0.5 µM
IC50 (PC-3 cells): 9 ± 1.3 µM
IC50 (WM-164 cells; [7]): 20.4 ± 0.8 µM
IC50 (B16-F1 cells): 15 ± 0.8 µM
IC50 (DU 145 cells): 14.9 ± 2.2 µM
Molecule: (2RS,4R)-3-Acetyl-2-(4-acetylamino-phenyl)-thiazolidine-4-carboxylic acid hexadecylamide [Compound 4]
IC50 [1, 5]: 16 µM
Ratio = (IC50 of fibroblast cell)/(the average IC50 of melanoma cell lines) [1]: 3.6
IC50 [3]: 57.7 ± 1.3 µM

IC50 [2, 6]: 2.6 µM
Ratio = (IC50 of RH7777 cell)/(average IC50 of prostate cell lines) [2]: 3.6
IC50 (PPC-1 cells): 0.8 ± 0.1 µM
IC50 (LNCaP cells): 1.8 ± 0.1 µM
IC50 (A375 cells; [7]): 20.6 ± 2.1 µM
IC50 (PC-3 cells): 3.7 ± 0.2 µM
IC50 (WM-164 cells; [7]): 10.7 ± 0.9 µM
IC50 (B16-F1 cells): 18.9 ± 1.3 µM
IC50 (DU 145 cells): 3.9 ± 0.4 µM
Molecule: (2RS,4R)-2-(4-Acetylamino-phenyl)-thiazolidine-4-carboxylic acid (1-methyl-octadecyl)-amide [Compound 3ia]
fold decrease in potency compared with 1b, melanoma cells ([1]; from average IC50): 9.3 fold
IC50 [1, 5]: 16.7 µM
fold decrease in potency compared with 1b, prostate cancer cells ([2]; from average IC50): 2.4 fold
IC50 [3]: > 100 µM

IC50 [2, 9]: 2 µM
Molecule: CCCCCCCCCCCCCCCCNC(=O)[C@@H]1CSC(c2ccc(NC(N)=O)cc2)N1 (mixture of isomers) [Compound 15c, (2RS,4R)-2-(4-Ureido-phenyl)-thiazolidine-4-carboxylic acid hexadecylamide]
IC50 [1, 8]: 3.9 µM

agonist activity on LPA5, in words (LPA5): did not show agonist effect
agonist activity on LPA1, in words (LPA1): did not show agonist effect
agonist activity on LPA3, in words (LPA3): did not show agonist effect
Molecule: Cc1noc(-c2ccc(CSCCC(=O)O)cc2)c1NC(=O)OC(C)c1ccccc1Cl (centres unmarked) [Ki16425, reference compound]

IC50 [2, 9]: 1 µM
Molecule: CC(=O)Nc1ccc(C2N[C@H](C(=O)Nc3ccc4cc5ccccc5cc4c3)CS2)cc1 (some centres unmarked) [Compound 3ie]
IC50 [1, 8]: 3.4 µM

IC50 [2, 9]: 3.2 µM
Molecule: CCCCCCCCCCCCCCCCCCNC(=O)[C@@H]1CSC(c2ccc(OC)c(OC)c2)N1 (mixture of isomers) [Compound 3ba, (2RS,4R)-2-(3,4-Dimethoxy-phenyl)-thiazolidine-4-carboxylic acid octadecylamide]
IC50 [1, 8]: 8 µM

IC50 [2, 9]: 1.7 µM
Molecule: CCCCCCCCC/C=C\CCCCCCCNC(=O)[C@@H]1CSC(c2ccccc2)N1 (mixture of isomers) [Compound 3jb, (2RS,4R)-2-Phenyl-thiazolidine-4-carboxylic acid (Z)-octadec-8-enylamide]
IC50 [1, 8]: 4.4 µM

IC50 [2, 9]: 0.7 µM
Molecule: CCCCCCCCCCCCCCCCNC(=O)[C@@H]1CSC(c2cccc(OC)c2)N1 (mixture of isomers) [Compound 3da, (2RS,4R)-2-(3-Methoxy-phenyl)-thiazolidine-4-carboxylic acid hexadecylamide]
IC50 [1, 8]: 2 µM

IC50 [2, 9]: 0.8 µM
Molecule: CCCCCCCCC/C=C/CCCCCCCNC(=O)[C@@H]1CSC(c2cc(OC)c(OC)c(OC)c2)N1 (stereo partly drawn) [Compound 3ac, (2RS,4R)-2-(3,4,5-Trimethoxy-phenyl)-thiazolidine-4-carboxylic acid octadec-8-trans-enylamide]
IC50 [1, 8]: 2 µM

IC50 [2, 9]: 3 µM
Molecule: CCCCCCCCCCCCCCCCNC(=O)[C@@H]1CSC(c2ccccc2NC(C)=O)N1 (mixture of isomers) [Compound 3ga, (2RS,4R)-2-(2-Acetylamino-phenyl)-thiazolidine-4-carboxylic acid hexadecylamide]
IC50 [1, 8]: 7.1 µM

Molecule: CN(C)/N=N/c1[nH]cnc1C(N)=O [DTIC, dacarbazine]
Antiproliferative activity on melanoma cell lines, in words [1]: inactive
tumor growth inhibition (A375 melanoma tumors; 60 mg/kg i.p. once daily, end of treatment, nude mice): 42%
body weight change during the experiment (A375 melanoma tumors; mouse, in vivo): no significant body weight loss

IC50 (WM-164 cells; Homo sapiens, WM164, 48 h): 2.4 ± 0.2 µM
Molecule: CCCCCCCCC/C=C/CCCCCCCNC(=O)[C@@H]1CSC(c2ccccc2)N1 (mixture of isomers) [Compound 3jc, (2RS,4R)-2-Phenyl-thiazolidine-4-carboxylic acid (E)-octadec-8-enylamide]
IC50 [1, 8]: 5.9 µM

IC50 [2, 9]: 4.8 µM
Molecule: CCCCCCCCCCCCCCCCNC(=O)[C@@H]1CSC(c2ccccc2OC)N1 (mixture of isomers) [Compound 3ca, (2RS,4R)-2-(2-Methoxy-phenyl)-thiazolidine-4-carboxylic acid hexadecylamide]
IC50 [1, 8]: 3.2 µM

IC50 [2, 9]: 1 µM
Molecule: CCCCCCCCC/C=C\CCCCCCCNC(=O)[C@@H]1CSC(c2cc(OC)c(OC)c(OC)c2)N1 (stereo partly drawn) [Compound 3ab, (2RS,4R)-2-(3,4,5-Trimethoxy-phenyl)-thiazolidine-4-carboxylic acid octadec-8-cis-enylamide]
IC50 [1, 8]: 2.8 µM

IC50 [2, 9]: 6.9 µM
Molecule: CCCCCCCCCCCCCCCCCCNC(=O)[C@@H]1CSC(c2ccccc2)N1 (mixture of isomers) [Compound 1a, (2RS,4R)-2-Phenyl-thiazolidine-4-carboxylic acid octadecylamide]
IC50 [1, 8]: 11.6 µM
GI50 [4]: 0.12 to 10.9 µM

IC50 (A375 cells; Homo sapiens, A-375, 48 h): 5.4 ± 0.5 µM
Molecule: CNC(=O)c1cc(Oc2ccc(NC(=O)Nc3ccc(Cl)c(C(F)(F)F)c3)cc2)ccn1 [Sorafenib, reference compound]
